Data as given in ChEMBL document CHEMBL1140307, “Design and synthesis of alpha-aryloxyphenylacetic acid derivatives: a novel class of PPARalpha/gamma dual agonists with potent antihyperglycemic and lipid modulating activity” (J Med Chem, 2005).

Legend:
Rattus norvegicus [1] = assay: Effect (150 mg/kg) on PPAR gamma- mediated effects measured as change in heart weight in rats; format: functional
Outline: (§1)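 Male Sprague-Dawley rats (about 200 g, n = 6) were fed rodent chow and gavaged once daily for 2 weeks with compound in 0.5% methylcellulose. Body weight was recorded on days 1, 4, 6, 8, 11 and 14. Rats were euthanized with CO2 24 h after the last dose, and BAT, heart and liver were weighed. Blood was taken by heart puncture for hematocrit. Results are mean ± SD versus vehicle.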

Rattus norvegicus [2] = assay: Effect (150 mg/kg) on PPAR gamma- mediated effects measured as change in hematocrit weight in rats; format: functional; outline: as §1
Rattus norvegicus [3] = assay: Effect (150 mg/kg) on PPAR gamma- mediated effects measured as change in brown adipose tissue weight in rats; format: functional; outline: as §1
Rattus norvegicus [4] = assay: Effect (150 mg/kg) on PPAR gamma- mediated effects measured as change in liver weight in rats; format: functional; outline: as §1
Rattus norvegicus [5] = assay: Effect (150 mg/kg) on PPAR gamma- mediated effects measured as change in body weight in rats; format: functional; outline: as §1
[6] = molecular target: T1, Peroxisome proliferator-activated receptor alpha (Homo sapiens, UniProt Q07869); assay: In vitro binding affinity for human PPAR alpha
T1 sequence (Q07869 whole entry): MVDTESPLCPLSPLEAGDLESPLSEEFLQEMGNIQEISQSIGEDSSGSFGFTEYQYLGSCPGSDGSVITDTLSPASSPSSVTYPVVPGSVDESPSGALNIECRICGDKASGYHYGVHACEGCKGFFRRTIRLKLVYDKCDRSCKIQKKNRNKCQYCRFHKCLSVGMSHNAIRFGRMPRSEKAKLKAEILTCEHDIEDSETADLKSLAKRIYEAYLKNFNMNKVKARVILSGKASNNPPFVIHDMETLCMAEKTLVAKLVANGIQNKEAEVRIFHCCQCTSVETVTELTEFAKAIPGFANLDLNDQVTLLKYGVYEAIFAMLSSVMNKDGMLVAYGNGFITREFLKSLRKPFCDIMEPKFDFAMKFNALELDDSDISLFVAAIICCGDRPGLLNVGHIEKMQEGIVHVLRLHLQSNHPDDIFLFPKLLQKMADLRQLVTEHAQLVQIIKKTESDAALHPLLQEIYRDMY

[7] = molecular target: T2, Peroxisome proliferator-activated receptor gamma (Homo sapiens, UniProt P37231); assay: In vitro binding affinity for human PPAR gamma
T2 sequence (P37231 whole entry): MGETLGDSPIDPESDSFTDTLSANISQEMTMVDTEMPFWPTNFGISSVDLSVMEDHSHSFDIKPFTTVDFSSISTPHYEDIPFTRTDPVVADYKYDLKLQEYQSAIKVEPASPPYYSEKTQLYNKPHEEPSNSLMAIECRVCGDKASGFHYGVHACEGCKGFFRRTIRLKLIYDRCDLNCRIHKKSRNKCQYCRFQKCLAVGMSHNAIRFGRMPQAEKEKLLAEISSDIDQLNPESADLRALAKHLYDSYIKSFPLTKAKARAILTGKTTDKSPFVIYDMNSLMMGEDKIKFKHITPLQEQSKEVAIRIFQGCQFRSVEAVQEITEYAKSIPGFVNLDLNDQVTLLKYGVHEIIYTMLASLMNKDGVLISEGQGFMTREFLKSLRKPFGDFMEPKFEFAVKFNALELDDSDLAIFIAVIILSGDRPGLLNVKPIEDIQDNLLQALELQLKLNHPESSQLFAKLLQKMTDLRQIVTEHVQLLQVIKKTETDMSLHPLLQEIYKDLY

[8] = molecular target: T2, Peroxisome proliferator-activated receptor gamma; assay: Agonist response against human PPAR gamma in transactivation assay; format: functional
[9] = molecular target: T1, Peroxisome proliferator-activated receptor alpha; assay: Agonist response against human PPAR alpha in transactivation assay
[10] = Area under concentration time curve of compound when administered perorally at a dose of 2 mg/kg to dogs; format: ADME, organism-based, Canis lupus familiaris; set-up: dose 2 mg/kg, route oral; settings: dog, in vivo, po
Outline: (§2)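 Male Sprague-Dawley rats (n = 3) and male adult Beagle dogs (n = 4) were fasted overnight. They received either a 2 mg/kg oral gavage dose or a 0.5 mg/kg IV bolus. Blood was drawn into heparin tubes from a femoral arterial cannula (rat) or the jugular vein (dog) at set time points. Plasma was acidified with 0.5 M formate pH 3.0, stored at -70 °C and quantified by LC-MS/MS.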

[11] = Area under concentration time curve of compound when administered perorally at a dose of 2 mg/kg to rats; format: ADME, organism-based; set-up: dose 2 mg/kg, route oral; settings: rat, in vivo, po; outline: as §2
Cricetinae gen. sp. [12] = assay: Percentage change in the serum cholesterol upon administration of compound (10 mpk) in hamster; format: functional
Outline: (§3)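 Male Golden Syrian hamsters were fed normal rodent chow and dosed orally once daily with compound. Serum total cholesterol and triglyceride were measured and expressed as percent change versus vehicle controls.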

Cricetinae gen. sp. [13] = assay: Percentage change in the serum triglyceride upon administration of compound (10 mpk) in hamster; format: functional; outline: as §3
[14] = Oral bioavailability in dog; format: ADME, organism-based, Canis lupus familiaris; settings: in vivo; outline: as §2
[15] = Oral bioavailability in rat; format: ADME, organism-based; settings: in vivo; outline: as §2
Cricetinae gen. sp. [16] = assay: Effect (10 mpk) on serum cholesterol in hamster; format: functional
Outline: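 Male Golden Syrian hamsters on normal rodent chow, dosed orally with test compound (9 days per table legend). Serum total cholesterol and triglyceride were measured in mg/dL. Values are group means, expressed as % change versus the vehicle-treated control group.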

[17] = Half life when administered intravenously at a dose of 0.5 mg/kg to dogs; format: ADME, organism-based, Canis lupus familiaris; set-up: dose 0.5 mg/kg, route intravenous; settings: dog, in vivo, iv; outline: as §2
[18] = Half life when administered intravenously at a dose of 0.5 mg/kg to rats; format: ADME, organism-based; set-up: dose 0.5 mg/kg, route intravenous; settings: rat, in vivo, iv; outline: as §2
Mesocricetus auratus = species: Mesocricetus auratus; assay: Effect (10 mpk) on serum triglyceride in hamster
Canis familiaris = assay: Percentage change in the serum cholesterol upon administration of compound (10 mpk) in dogs

Structure (SMILES)	IC50 [6] [nM]	IC50 [7] [nM]	EC50 [8] [nM]	EC50 [9] [nM]	further results
CN(CCOc1ccc(CC2SC(=O)NC2=O)cc1)c1ccccn1 (stereo not given) [ROSIGLITAZONE]	–	–	–	–	Heart weight (Rattus norvegicus [1]): 1.46 g; Hematocrit (Rattus norvegicus [2]): 41.3%; BAT (Rattus norvegicus [3]): 1.03 g; Liver weight (Rattus norvegicus [4]): 16.6 g; Body weight (Rattus norvegicus [5]): 322 g
CCC(=O)c1cc(C)c(OC(C(=O)O)c2ccccc2)c(C)c1 (stereo not given)	3000	> 50000	–	–	–
CCCc1cc(C(=O)CC)cc(CCC)c1NC(C(=O)O)c1ccc(C(C)C)cc1 (stereo not given)	> 50000	> 50000	–	–	–
CCC(=O)c1ccc(OC(C(=O)O)c2ccccc2)cc1 (stereo not given)	> 50000	> 50000	–	–	–
CCCc1cc2c(=O)n(C(C)C)oc2c(CCC)c1O[C@H](C(=O)O)c1ccc(CC(C)C)cc1	790	260	370	–	–
CCCc1cc2c(=O)n(C(C)C)oc2c(CCC)c1O[C@H](C(=O)O)c1ccc(C(C)C)cc1	230	160	430	270	–
CCCc1cc(C(=O)CC)cc(CCC)c1O[C@H](C(=O)O)c1ccc(CC)cc1	64	210	480	76	–
CCCc1cc2c(oc(=O)n2CC)c(CCC)c1O[C@H](C(=O)O)c1ccc(Cl)cc1	260	220	–	–	–
CCCc1cc(C(=O)CC)cc(CCC)c1O[C@H](C(=O)O)c1ccc(OC(C)C)cc1	43	200	–	110	–
CCCc1cc2c(oc(=O)n2CC)c(CCC)c1O[C@H](C(=O)O)c1ccc(C(C)C)cc1	74	99	120	290	AUC [10]: 9.1 µM·h; AUC [11]: 127 µM·h; Heart weight (Rattus norvegicus [1]): 1.1 g; Hematocrit (Rattus norvegicus [2]): 45.6%; BAT (Rattus norvegicus [3]): 0.24 g; Change (Cricetinae gen. sp. [12]): -25%; Change (Cricetinae gen. sp. [13]): -6%; Liver weight (Rattus norvegicus [4]): 22.4 g; bioavailability [14]: 35%; bioavailability [15]: 72%; Body weight (Rattus norvegicus [5]): 283 g
CCCc1cc(C(=O)c2ccccc2)cc(CCC)c1OC(C(=O)O)c1ccccc1 (stereo not given)	800	4680	–	–	–
CCCc1cc2c(oc(=O)n2C)c(CCC)c1O[C@H](C(=O)O)c1ccc(C(C)C)cc1	393	85	640	–	–
CCCc1cc2c(oc(=O)n2CCC)c(CCC)c1O[C@H](C(=O)O)c1ccc(C(C)C)cc1	150	87	120	–	–
CCC(=O)c1cc(C(C)CC)c(OC(C(=O)O)c2ccccc2)c(C(C)CC)c1 (stereo not given)	6120	> 50000	–	–	–
CCCc1cc(C(=O)CC)cc(C)c1OC(C(=O)O)c1ccc(C(C)C)cc1 (stereo not given)	160	260	197	160	–
CCCc1cc2c(=O)n(C)oc2c(CCC)c1O[C@H](C(=O)O)c1ccc(C(C)C)cc1	74	–	390	670	AUC [10]: 26.9 µM·h; AUC [11]: 67.5 µM·h; Heart weight (Rattus norvegicus [1]): 1.14 g; Hematocrit (Rattus norvegicus [2]): 45.7%; BAT (Rattus norvegicus [3]): 0.24 g; Change (Cricetinae gen. sp. [12]): -17%; Change (Cricetinae gen. sp. [13]): -9%; Liver weight (Rattus norvegicus [4]): 20.3 g; Cholesterol level (Cricetinae gen. sp. [16]): 106 mg/dL; half-life [17]: 1.6 h; half-life [18]: 7.2 h; bioavailability [14]: 73%; bioavailability [15]: 73%; Body weight (Rattus norvegicus [5]): 278 g; Triglyceride level (Mesocricetus auratus): 303 mg/dL; Change (Canis familiaris): -17.3%
